Test results from ChEMBL document CHEMBL1773035, “SHAFTS: a hybrid approach for 3D molecular similarity calculation. 2. Prospective case study in the discovery of diverse p90 ribosomal S6 protein kinase 2 inhibitors to suppress cell migration” (J Med Chem, 2011).
pIC50: −log10 of the molar value.

Legend:
[1] = system: MDA-MB-231; assay: Antiproliferative activity against human MDA-MB-231 cells over expressing RSK2 at 100 uM after 48 hrs by MTT assay; format: functional; settings: MDA-MB-231, 48 h
Procedure, shortened: (§1)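 Formazan dissolved in DMSO, absorbance read at 570 nm. Inhibition = (1 − A570 compound/A570 control)×100. Screening concentration 100 μM (control 10 μM). IC50 from curves, ≥3 independent tests, attempted when inhibition at 100 μM exceeded 40%.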

[2] = system: MDA-MB-231; assay: Antiproliferative activity against human MDA-MB-231 cells over expressing RSK2 after 48 hrs by MTT assay; format: functional, cell-based; settings: MDA-MB-231, 48 h; procedure, shortened: as §1
[3] = system: MCF7; assay: Antiproliferative activity against human MCF7 cells over expressing RSK2 at 100 uM after 48 hrs by MTT assay; format: functional; settings: MCF7, 48 h; procedure, shortened: as §1
[4] = system: HCT-116; assay: Antiproliferative activity against human HCT116 cells over expressing RSK2 after 48 hrs by MTT assay; format: functional, cell-based; settings: HCT-116, 48 h; procedure, shortened: as §1
[5] = system: HCT-116; assay: Antiproliferative activity against human HCT116 cells over expressing RSK2 at 100 uM after 48 hrs by MTT assay; format: functional; settings: HCT-116, 48 h; procedure, shortened: as §1
[6] = target: T1, Ribosomal protein S6 kinase alpha-3 (Homo sapiens, UniProt P51812); assay: Inhibition of RSK2 after 60 mins
T1 sequence (P51812 whole entry): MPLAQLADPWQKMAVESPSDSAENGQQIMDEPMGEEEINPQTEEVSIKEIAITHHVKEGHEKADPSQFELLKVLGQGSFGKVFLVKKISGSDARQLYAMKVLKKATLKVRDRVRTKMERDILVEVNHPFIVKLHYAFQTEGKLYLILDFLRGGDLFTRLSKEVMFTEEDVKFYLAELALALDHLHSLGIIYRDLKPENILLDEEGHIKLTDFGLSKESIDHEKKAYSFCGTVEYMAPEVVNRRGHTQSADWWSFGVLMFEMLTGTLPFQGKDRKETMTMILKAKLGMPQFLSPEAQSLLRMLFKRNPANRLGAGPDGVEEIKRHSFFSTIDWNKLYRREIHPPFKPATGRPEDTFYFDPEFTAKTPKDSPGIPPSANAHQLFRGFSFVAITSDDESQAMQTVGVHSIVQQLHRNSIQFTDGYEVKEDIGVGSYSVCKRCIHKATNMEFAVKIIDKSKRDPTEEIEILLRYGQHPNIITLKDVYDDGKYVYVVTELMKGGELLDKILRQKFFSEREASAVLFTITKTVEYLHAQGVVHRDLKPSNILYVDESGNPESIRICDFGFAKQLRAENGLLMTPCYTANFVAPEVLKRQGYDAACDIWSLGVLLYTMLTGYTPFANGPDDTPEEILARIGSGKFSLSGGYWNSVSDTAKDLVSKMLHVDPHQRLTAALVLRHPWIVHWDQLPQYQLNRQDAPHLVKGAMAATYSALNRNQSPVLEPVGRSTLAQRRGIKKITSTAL
Procedure, shortened: (§2)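 Recombinant RSK2 (20 ng) preincubated 20 min at room temperature with compound in HEPES pH 7.4 buffer (MgCl2, EGTA, Tween 20, BGG) with 25 μM S6 peptide; started with ATP (10 μM final), 60 min at room temperature. ADP Quest fluorescence read at ex 530/em 590 nm. IC50 from curves of ≥3 independent tests, measured when inhibition at 10 μM exceeded 30%.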

[7] = target: Mitogen-activated protein kinase 3 (Homo sapiens) (UniProt P27361); assay: Inhibition of ERK1 at 10 uM
Procedure, shortened: (§3)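 Serine/threonine kinase profiling by an outside contract service following manufacturer protocols, ATP at Km for each enzyme; percent inhibition at 10 μM.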

[8] = target: Glycogen synthase kinase-3 alpha (Homo sapiens) (UniProt P49840); assay: Inhibition of GSK3alpha at 10 uM; procedure, shortened: as §3
Chain of Glycogen synthase kinase-3 alpha (Homo sapiens) (P49840 2-483 limits assumed): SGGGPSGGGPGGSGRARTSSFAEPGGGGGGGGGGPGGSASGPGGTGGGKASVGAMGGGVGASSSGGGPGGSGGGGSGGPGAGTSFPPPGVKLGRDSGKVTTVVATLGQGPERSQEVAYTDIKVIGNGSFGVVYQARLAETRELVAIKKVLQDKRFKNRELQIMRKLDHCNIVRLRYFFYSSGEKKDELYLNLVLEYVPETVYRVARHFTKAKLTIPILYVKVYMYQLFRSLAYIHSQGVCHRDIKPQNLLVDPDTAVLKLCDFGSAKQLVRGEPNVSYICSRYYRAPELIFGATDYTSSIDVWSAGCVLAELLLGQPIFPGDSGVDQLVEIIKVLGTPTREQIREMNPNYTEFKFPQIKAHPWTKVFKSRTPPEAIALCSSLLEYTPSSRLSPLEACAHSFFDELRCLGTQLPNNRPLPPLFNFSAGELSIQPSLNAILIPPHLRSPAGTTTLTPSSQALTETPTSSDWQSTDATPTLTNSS

[9] = target: T1, Ribosomal protein S6 kinase alpha-3; assay: Inhibition of RSK2 at 10 uM; procedure, shortened: as §2
[10] = target: Mitogen-activated protein kinase 9 (Homo sapiens) (UniProt P45984); assay: Inhibition of JNK2 at 10 uM; procedure, shortened: as §3
Chain of Mitogen-activated protein kinase 9 (Homo sapiens) (P45984 whole entry, looked up): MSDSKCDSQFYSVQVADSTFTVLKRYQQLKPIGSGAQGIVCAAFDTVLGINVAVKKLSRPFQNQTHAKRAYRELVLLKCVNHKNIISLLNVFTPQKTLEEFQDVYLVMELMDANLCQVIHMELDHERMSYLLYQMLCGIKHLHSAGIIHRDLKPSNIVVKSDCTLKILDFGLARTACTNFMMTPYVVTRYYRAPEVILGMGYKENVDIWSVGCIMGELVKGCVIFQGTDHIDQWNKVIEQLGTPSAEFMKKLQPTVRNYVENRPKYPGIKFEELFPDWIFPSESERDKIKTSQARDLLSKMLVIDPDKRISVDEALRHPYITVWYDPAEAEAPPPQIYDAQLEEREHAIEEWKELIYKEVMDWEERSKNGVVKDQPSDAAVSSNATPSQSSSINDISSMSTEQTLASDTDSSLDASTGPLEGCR

[11] = target: Mitogen-activated protein kinase 14 (Homo sapiens) (UniProt Q16539); assay: Inhibition of p38alpha at 10 uM; procedure, shortened: as §3
[12] = target: Ribosomal protein S6 kinase alpha-5 (Homo sapiens) (UniProt O75582); assay: Inhibition of MSK1 at 10 uM; procedure, shortened: as §3
[13] = system: MCF7; assay: Antiproliferative activity against human MCF7 cells over expressing RSK2 after 48 hrs by MTT assay; format: functional, cell-based; settings: MCF7, 48 h; procedure, shortened: as §1
[14] = target: Proto-oncogene tyrosine-protein kinase Src (Homo sapiens) (UniProt P12931); assay: Inhibition of c-Src at 10 uM by ELISA based method
Chain of Proto-oncogene tyrosine-protein kinase Src (Homo sapiens) (P12931 2-536 limits assumed): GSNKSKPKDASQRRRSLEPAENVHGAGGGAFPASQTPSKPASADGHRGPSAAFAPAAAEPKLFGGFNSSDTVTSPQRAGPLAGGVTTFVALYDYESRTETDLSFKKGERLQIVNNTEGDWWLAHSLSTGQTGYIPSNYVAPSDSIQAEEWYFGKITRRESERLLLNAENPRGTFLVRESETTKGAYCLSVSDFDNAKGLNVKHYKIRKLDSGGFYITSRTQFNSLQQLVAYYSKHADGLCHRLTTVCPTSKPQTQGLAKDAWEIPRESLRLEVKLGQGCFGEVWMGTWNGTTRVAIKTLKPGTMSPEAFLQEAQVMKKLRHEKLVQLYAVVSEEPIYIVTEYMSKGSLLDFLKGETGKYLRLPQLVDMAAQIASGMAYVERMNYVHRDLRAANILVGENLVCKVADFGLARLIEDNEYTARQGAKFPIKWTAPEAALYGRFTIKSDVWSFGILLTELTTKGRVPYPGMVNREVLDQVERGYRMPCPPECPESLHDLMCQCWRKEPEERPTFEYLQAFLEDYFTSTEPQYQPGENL
Procedure, shortened: (§4)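 Tyrosine kinase profiling by ELISA-based method, ATP at Km for each enzyme; percent inhibition at 10 μM, mean of at least two independent tests.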

[15] = target: RAC-alpha serine/threonine-protein kinase (Homo sapiens) (UniProt P31749); assay: Inhibition of AKT1 at 10 uM; procedure, shortened: as §3
[16] = target: Ribosomal protein S6 kinase beta-1 (Homo sapiens) (UniProt P23443); assay: Inhibition of p70S6K at 10 uM; procedure, shortened: as §3
[17] = target: Platelet-derived growth factor receptor beta (Homo sapiens) (UniProt P09619); assay: Inhibition of PDGFRbeta at 10 uM by ELISA based method; procedure, shortened: as §4
[18] = target: Mast/stem cell growth factor receptor Kit (Homo sapiens) (UniProt P10721); assay: Inhibition of c-Kit at 10 uM by ELISA based method; procedure, shortened: as §4
[19] = target: Proto-oncogene tyrosine-protein kinase receptor Ret (Homo sapiens) (UniProt P07949); assay: Inhibition of RET at 10 uM by ELISA based method; procedure, shortened: as §4
[20] = target: Tyrosine-protein kinase ABL1 (Homo sapiens) (UniProt P00519); assay: Inhibition of ABL at 10 uM by ELISA based method; procedure, shortened: as §4
[21] = target: Platelet-derived growth factor receptor alpha (Homo sapiens) (UniProt P16234); assay: Inhibition of PDGFRalpha at 10 uM by ELISA based method; procedure, shortened: as §4
[22] = target: 3-phosphoinositide-dependent protein kinase 1 (Homo sapiens) (UniProt O15530); assay: Inhibition of PDK1 at 10 uM
Chain of 3-phosphoinositide-dependent protein kinase 1 (Homo sapiens) (O15530 whole entry, looked up): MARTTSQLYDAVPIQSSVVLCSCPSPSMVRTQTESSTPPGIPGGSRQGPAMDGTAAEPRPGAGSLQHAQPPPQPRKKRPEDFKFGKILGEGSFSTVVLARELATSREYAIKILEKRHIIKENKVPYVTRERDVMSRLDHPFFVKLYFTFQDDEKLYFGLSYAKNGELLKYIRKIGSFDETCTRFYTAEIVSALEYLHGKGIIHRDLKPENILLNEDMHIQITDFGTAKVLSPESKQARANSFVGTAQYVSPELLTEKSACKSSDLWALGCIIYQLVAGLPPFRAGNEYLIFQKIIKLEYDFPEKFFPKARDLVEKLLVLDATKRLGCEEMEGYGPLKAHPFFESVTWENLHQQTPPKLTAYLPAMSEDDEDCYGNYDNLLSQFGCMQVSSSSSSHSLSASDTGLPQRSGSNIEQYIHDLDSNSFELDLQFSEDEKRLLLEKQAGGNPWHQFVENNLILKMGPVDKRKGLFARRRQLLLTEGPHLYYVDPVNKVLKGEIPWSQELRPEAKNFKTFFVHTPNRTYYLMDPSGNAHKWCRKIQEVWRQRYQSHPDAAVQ

[23] = target: Vascular endothelial growth factor receptor 1 (Homo sapiens) (UniProt P17948); assay: Inhibition of Flt1 at 10 uM by ELISA based method; procedure, shortened: as §4
[24] = target: Vascular endothelial growth factor receptor 2 (Homo sapiens) (UniProt P35968); assay: Inhibition of KDR at 10 uM by ELISA based method; procedure, shortened: as §4
Chain of Vascular endothelial growth factor receptor 2 (Homo sapiens) (P35968 whole entry): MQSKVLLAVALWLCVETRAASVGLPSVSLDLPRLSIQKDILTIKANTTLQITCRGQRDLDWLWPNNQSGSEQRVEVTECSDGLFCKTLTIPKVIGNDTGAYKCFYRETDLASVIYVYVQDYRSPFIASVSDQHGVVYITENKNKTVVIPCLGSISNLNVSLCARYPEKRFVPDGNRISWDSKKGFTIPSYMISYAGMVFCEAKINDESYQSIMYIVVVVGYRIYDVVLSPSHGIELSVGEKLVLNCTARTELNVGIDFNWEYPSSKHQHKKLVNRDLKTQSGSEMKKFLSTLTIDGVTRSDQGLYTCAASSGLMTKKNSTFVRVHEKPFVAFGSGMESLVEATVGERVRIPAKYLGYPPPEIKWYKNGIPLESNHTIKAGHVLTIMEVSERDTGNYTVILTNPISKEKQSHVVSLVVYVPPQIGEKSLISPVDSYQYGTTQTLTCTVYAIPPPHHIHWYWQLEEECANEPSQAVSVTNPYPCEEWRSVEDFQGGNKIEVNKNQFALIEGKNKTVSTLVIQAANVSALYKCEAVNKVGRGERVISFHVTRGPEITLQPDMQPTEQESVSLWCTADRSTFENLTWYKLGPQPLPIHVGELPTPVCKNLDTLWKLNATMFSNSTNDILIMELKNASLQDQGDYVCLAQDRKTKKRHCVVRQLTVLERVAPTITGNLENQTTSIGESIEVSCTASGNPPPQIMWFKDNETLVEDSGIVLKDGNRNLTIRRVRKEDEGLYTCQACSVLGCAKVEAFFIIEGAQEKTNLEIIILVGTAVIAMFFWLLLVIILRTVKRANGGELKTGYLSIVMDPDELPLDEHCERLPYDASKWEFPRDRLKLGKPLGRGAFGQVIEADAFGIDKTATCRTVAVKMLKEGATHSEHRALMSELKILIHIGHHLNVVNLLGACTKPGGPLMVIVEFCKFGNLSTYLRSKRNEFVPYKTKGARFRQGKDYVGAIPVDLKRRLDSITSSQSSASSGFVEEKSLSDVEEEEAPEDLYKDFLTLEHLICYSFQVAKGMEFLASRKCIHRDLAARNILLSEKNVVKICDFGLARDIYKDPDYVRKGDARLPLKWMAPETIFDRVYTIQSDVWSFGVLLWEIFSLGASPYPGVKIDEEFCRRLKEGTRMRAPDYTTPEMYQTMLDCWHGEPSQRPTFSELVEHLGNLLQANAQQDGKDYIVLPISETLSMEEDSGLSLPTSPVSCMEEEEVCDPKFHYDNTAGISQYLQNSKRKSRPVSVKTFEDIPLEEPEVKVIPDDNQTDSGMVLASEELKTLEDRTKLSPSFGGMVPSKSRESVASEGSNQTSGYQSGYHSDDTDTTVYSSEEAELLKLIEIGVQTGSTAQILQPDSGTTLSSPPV

[25] = target: Serine/threonine-protein kinase pim-1 (Homo sapiens) (UniProt P11309); assay: Inhibition of PIM1 at 10 uM; procedure, shortened: as §3
[26] = target: Epidermal growth factor receptor (Homo sapiens) (UniProt P00533); assay: Inhibition of EGFR at 10 uM by ELISA based method; procedure, shortened: as §4
[27] = target: Fibroblast growth factor receptor 1 (Homo sapiens) (UniProt P11362); assay: Inhibition of FGFR1 at 10 uM by ELISA based method; procedure, shortened: as §4
Chain of Fibroblast growth factor receptor 1 (Homo sapiens) (P11362 22-822 limits assumed): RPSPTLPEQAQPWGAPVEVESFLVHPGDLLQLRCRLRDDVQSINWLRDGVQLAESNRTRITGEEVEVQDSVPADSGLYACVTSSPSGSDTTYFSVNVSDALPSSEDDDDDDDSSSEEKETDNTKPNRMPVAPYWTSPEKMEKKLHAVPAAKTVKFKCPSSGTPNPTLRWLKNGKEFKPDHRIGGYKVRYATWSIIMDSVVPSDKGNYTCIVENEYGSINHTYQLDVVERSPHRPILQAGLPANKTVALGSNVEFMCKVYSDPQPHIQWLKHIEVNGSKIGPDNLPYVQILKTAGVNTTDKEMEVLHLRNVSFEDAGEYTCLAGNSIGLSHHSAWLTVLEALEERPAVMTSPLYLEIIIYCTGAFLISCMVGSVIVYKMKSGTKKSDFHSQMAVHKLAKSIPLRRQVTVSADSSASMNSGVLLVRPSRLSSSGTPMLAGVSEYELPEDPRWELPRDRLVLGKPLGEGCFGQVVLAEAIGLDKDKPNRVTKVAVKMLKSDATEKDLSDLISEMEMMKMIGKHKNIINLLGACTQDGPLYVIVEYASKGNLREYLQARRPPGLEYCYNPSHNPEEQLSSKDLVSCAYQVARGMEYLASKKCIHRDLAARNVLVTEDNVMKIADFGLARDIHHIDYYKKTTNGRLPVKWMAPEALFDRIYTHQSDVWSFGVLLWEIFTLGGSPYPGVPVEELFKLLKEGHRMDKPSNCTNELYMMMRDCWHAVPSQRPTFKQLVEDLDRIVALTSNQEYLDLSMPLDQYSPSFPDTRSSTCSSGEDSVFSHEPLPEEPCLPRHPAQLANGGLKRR

[28] = target: Ephrin type-A receptor 2 (Homo sapiens) (UniProt P29317); assay: Inhibition of EPHA2 at 10 uM by ELISA based method; procedure, shortened: as §4

**Q.** Which results are given for `O=C(Nc1ccccc1O)c1cnns1`?
**A.** inhibition at 100 µM [1]: 46.5%; pIC50 [2]: < 4.00; inhibition at 100 µM [3]: 32.7%; pIC50 [4]: < 4.00; inhibition at 100 µM [5]: 43.2%; pIC50 [6]: 5.52

**Q.** `O=c1[nH]c(=O)c2ncc(-c3ccc(O)cc3)nc2[nH]1` was tested. Which pIC50 [6] did it give?
**A.** The pIC50 was 4.84.

**Q.** `Nc1n[nH]c(N)c1/N=N/c1ccc(S(N)(=O)=O)cc1` was tested. Which inhibition at 100 µM [1] did it give?
**A.** Its inhibition at 100 µM is 18.5%.

**Q.** And the inhibition at 100 µM [3]?
**A.** Its inhibition at 100 µM is 32.9%.

**Q.** What about the inhibition at 100 µM [5] of the same compound?
**A.** The inhibition at 100 µM was 6.98%.

**Q.** What about the pIC50 [6] of the same compound?
**A.** Its pIC50 is 5.26.

**Q.** How did the pIC50 [6] turn out when `O=C(NNc1ccc(C(F)(F)F)cn1)c1ccccc1Cl` was run?
**A.** The pIC50 was 4.88.

**Q.** For `O=C1c2ccccc2C(=O)N1CNc1ccc(N2CCOCC2)cc1`, which inhibition at 100 µM [1] is on record?
**A.** Its inhibition at 100 µM is 6.89%.

**Q.** What about the inhibition at 100 µM [3] of the same compound?
**A.** The inhibition at 100 µM was 31.2%.

**Q.** And the inhibition at 100 µM [5]?
**A.** Its inhibition at 100 µM is 13.2%.

**Q.** And the pIC50 [6]?
**A.** The pIC50 was 6.02.

**Q.** With `COc1cc(/C=N/n2cnnc2)cc(I)c1O` as the compound, how does the pIC50 [6] read?
**A.** The pIC50 was 4.79.

**Q.** `Nc1nc2nc(O)nc(O)c2s1` was tested. Which pIC50 [6] did it give?
**A.** Its pIC50 is 5.00.

**Q.** What does the source list for `Oc1ccc(NCn2nnc3ccccc32)cc1`?
**A.** inhibition [7]: 2.8%; inhibition [8]: 29.3%; inhibition [9]: 89.2%; inhibition [10]: 11%; inhibition [11]: 13%; inhibition at 100 µM [1]: 98.8%; inhibition [12]: 10.1%; pIC50 [13]: 4.75; inhibition [14]: 14.2%; inhibition [15]: 8.6%; inhibition [16]: 6.9%; pIC50 [2]: 4.83; inhibition [17]: 55.2%; inhibition [18]: 15.6%; inhibition [19]: 10%; inhibition [20]: 8.6%; inhibition [21]: -6.9%; inhibition [22]: -5.8%; inhibition [23]: 2.4%; inhibition at 100 µM [3]: 97%; inhibition [24]: 16.9%; inhibition [25]: 0.7%; pIC50 [4]: 4.25; inhibition [26]: 32.4%; inhibition [27]: 31.3%; inhibition at 100 µM [5]: 91.6%; inhibition [28]: 38.2%; pIC50 [6]: 6.32

**Q.** Which results are given for `O=C1NC(=O)C(=NNc2ccc(O)cc2)C(=O)N1`?
**A.** inhibition at 100 µM [1]: 97.9%; pIC50 [13]: 4.81; pIC50 [2]: 5.01; inhibition at 100 µM [3]: 85.8%; pIC50 [4]: < 4.00; inhibition at 100 µM [5]: 49.1%; pIC50 [6]: 5.80
